Several values for one entry are separate records, joined by “and”; a condition that tells them apart may be missing. Equal entries are not always repeated. Structures can show the parent of a compound that is named as a salt.
Experiments:
Assay in all cases: Radioligand binding
hA1AR = biological target: T1, hA1AR (Homo sapiens, UniProt P30542); conditions: read-out: hA1 % of inhibition
T1 sequence (P30542 1-326): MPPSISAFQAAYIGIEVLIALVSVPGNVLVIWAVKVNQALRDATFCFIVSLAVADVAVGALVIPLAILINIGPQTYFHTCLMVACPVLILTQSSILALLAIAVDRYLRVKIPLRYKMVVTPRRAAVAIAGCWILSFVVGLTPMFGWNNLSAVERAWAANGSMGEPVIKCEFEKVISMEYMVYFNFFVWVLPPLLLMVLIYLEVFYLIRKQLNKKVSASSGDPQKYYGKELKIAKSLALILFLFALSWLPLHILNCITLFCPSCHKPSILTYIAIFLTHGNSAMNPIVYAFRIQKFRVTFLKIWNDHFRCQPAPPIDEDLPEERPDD
Procedure, shortened: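 Membranes came from CHO cells expressing recombinant hA1AR, labelled with [3H]R-PIA. ADA (3 units/mL) was present during membrane preparation, a 30 min 30 °C preincubation and radioligand incubation. Test compound was dissolved in DMSO and diluted in buffer, DMSO ≤2% final. Incubations ended by GF/B filtration and three buffer rinses. The read-out is % inhibition of specific binding at a single concentration.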

hA3AR = biological target: T2, hA3AR (Homo sapiens, UniProt P0DMS8); conditions: selectivity ratio of Ki values
T2 sequence (P0DMS8 1-318): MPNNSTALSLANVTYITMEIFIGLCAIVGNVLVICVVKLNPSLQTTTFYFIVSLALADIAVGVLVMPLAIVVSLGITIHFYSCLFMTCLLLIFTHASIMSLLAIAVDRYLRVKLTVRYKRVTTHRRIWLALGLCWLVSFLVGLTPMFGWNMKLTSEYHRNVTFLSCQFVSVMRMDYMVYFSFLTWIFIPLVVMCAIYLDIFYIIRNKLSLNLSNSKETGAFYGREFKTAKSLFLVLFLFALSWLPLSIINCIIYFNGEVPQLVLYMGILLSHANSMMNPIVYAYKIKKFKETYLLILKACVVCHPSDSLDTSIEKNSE
Procedure, shortened: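 Displacement of [125I]AB-MECA binding on membranes from CHO cells expressing recombinant hA3AR. […] ADA (3 units/mL) was present during membrane preparation, a 30 min 30 °C preincubation and radioligand incubation. DMSO was ≤2% final. At least six competitor concentrations spanning 3 log units were used. Incubations ended by GF/B filtration and three rinses.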

hA2AAR = hA2AAR (Homo sapiens, UniProt P29274); conditions: selectivity ratio of Ki values
Sequence of hA2AAR (P29274 whole entry): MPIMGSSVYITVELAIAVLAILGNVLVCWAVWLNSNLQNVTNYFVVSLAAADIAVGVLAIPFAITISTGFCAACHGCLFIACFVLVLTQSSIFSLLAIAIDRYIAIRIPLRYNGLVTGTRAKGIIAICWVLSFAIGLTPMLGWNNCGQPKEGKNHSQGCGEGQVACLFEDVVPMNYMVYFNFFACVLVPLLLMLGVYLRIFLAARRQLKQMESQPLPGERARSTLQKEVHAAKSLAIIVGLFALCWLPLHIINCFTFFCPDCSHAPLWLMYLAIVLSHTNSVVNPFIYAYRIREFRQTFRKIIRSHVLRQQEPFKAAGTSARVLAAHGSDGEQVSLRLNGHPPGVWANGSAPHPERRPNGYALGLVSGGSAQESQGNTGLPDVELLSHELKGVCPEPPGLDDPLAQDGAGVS

For `Cn1cc2c(nc(NC(=O)Nc3ccc(CC(=O)NCCCCNC(=S)Nc4ccc(-c5c6ccc(=O)cc-6oc6cc(O)ccc56)c(C(=O)O)c4)cc3)n3nc(-c4ccco4)nc23)n1` [Compound 15, 5-(3-(4-(2-(4-(3-(2-(furan-2-yl)-8-methyl-8H-pyrazolo[4,3-e][1,2,4]triazolo[1,5-c]pyrimidin-5-yl)ureido)phenyl)acetamido)butyl)thioureido)-2-(6-hydroxy-3-oxo-3H-xanthen-9-yl)benzoate], the inhibition at 10 µM (hA1AR) was 28%, the hA2A/hA3 (hA3AR) was 0.82 and the hA1/hA2A (hA2AAR) was >129.

For `Cn1cc2c(nc(NC(=O)Nc3ccc(CC(=O)NCCOCCOCCN)cc3)n3nc(-c4ccco4)nc23)n1.O=C(O)C(F)(F)F` [Compound 12, 2-(2-(2-(2-(4-(3-(2-(furan-2-yl)-8-methyl-8H-pyrazolo[4,3-e][1,2,4]triazolo[1,5-c]pyrimidin-5-yl)ureido)phenyl)acetamido)ethoxy)ethoxy)ethanamine trifluoroacetate salt], the hA1/hA3 (hA3AR) was >520, the hA2A/hA3 (hA3AR) was 14 and the hA1/hA2A (hA2AAR) was >37.4.

With `Cn1cc2c(nc(NC(=O)Nc3ccc(CC(=O)NCCCN)cc3)n3nc(-c4ccco4)nc23)n1` [Compound 9, N-(3-aminopropyl)-2-(4-(3-(2-(furan-2-yl)-8-methyl-8H-pyrazolo[4,3-e][1,2,4]triazolo[1,5-c]pyrimidin-5-yl)ureido)phenyl) acetamide trifluoroacetate salt] the hA1/hA3 (hA3AR) was >1240, the hA2A/hA3 (hA3AR) was 21.7 and the hA1/hA2A (hA2AAR) was >57.

With `Cn1cc2c(nc(NC(=O)Nc3ccc(CC(=O)NCCCCCNC(=S)Nc4ccc(-c5c6ccc(=O)cc-6oc6cc(O)ccc56)c(C(=O)O)c4)cc3)n3nc(-c4ccco4)nc23)n1` [Compound 16, 5-(3-(5-(2-(4-(3-(2-(furan-2-yl)-8-methyl-8H-pyrazolo[4,3-e][1,2,4]triazolo[1,5-c]pyrimidin-5-yl)ureido)phenyl)acetamido)pentyl)thioureido)-2-(6-hydroxy-3-oxo-3H-xanthen-9-yl)benzoate] the inhibition at 10 µM (hA1AR) was 21%, the hA1/hA3 (hA3AR) was >103 and the hA2A/hA3 (hA3AR) was 1.1. For the same molecule, the hA1/hA2A (hA2AAR) was >94.

In the case of `Cn1cc2c(nc(NC(=O)Nc3ccc(CC(=O)O)cc3)n3nc(-c4ccco4)nc23)n1` [Compound 3, 2-(4-(3-(2-(furan-2-yl)-8-methyl-8H-pyrazolo [4,3-e] [1,2,4]triazolo[1,5-c]pyrimidin-5-yl)ureido)phenyl)acetic acid], the hA1/hA2A (hA2AAR) is reported as >10.

For `C#CCCCCC(=O)Nc1nc2nn(C)cc2c2nc(-c3ccco3)nn12` [Compound 21, N-(2-(furan-2-yl)-8-methyl-8H-pyrazolo[4,3-e][1,2,4]triazolo[1,5-c]pyrimidin-5-yl)hept-6-ynamide], the hA1/hA3 (hA3AR) was 122 and 122.7, the hA2A/hA3 (hA3AR) was 20.7 and the hA1/hA2A (hA2AAR) was 5.9.

In the case of `Cn1cc2c(nc(NC(=O)Nc3ccc(CC(=O)NCCCCCN)cc3)n3nc(-c4ccco4)nc23)n1` [Compound 11, N-(5-aminopentyl)-2-(4-(3-(2-(furan-2-yl)-8-methyl-8H-pyrazolo[4,3-e][1,2,4]triazolo[1,5-c]pyrimidin-5-yl)ureido)phenyl) acetamide trifluoroacetate salt], the hA1/hA3 (hA3AR) is reported as >3759, the hA2A/hA3 (hA3AR) is reported as 76.3 and the hA1/hA2A (hA2AAR) is reported as >49.

`Cn1cc2c(nc(NC(=O)Nc3ccc(CC(=O)NCCOCCOCCNC(=O)OC(C)(C)C)cc3)n3nc(-c4ccco4)nc23)n1` [Compound 7, tert-Butyl (2-(2-(2-(2-(4-(3-(2-(furan-2-yl)-8-methyl-8H-pyrazolo[4,3-e][1,2,4]triazolo[1,5-c]pyrimidin-5-yl)ureido)phenyl)acetamido)ethoxy)ethoxy)ethyl)carbamate] was tested, and the hA1/hA3 (hA3AR) was >133.6, the hA2A/hA3 (hA3AR) was 6.1 and the hA1/hA2A (hA2AAR) was >22.

In the case of `Cn1cc2c(nc(NC(=O)Nc3ccc(CC(=O)NCCCOCCOCCOCCCNC(=O)OC(C)(C)C)cc3)n3nc(-c4ccco4)nc23)n1` [Compound 8, tert-Butyl (1-(4-(3-(2-(furan-2-yl)-8-methyl-8H-pyrazolo [4,3-e][1,2,4]triazolo[1,5-c]pyrimidin-5-yl)ureido)phenyl)-2-oxo-7,10,13-trioxa-3-azahexadecan-16-yl)carbamate], the hA1/hA3 (hA3AR) is reported as >121.3, the hA2A/hA3 (hA3AR) is reported as 3.9 and the hA1/hA2A (hA2AAR) is reported as >30.5.

`Cn1cc2c(nc(NC(=O)Nc3ccc(CC(=O)NCCCCN)cc3)n3nc(-c4ccco4)nc23)n1` [Compound 10, N-(4-aminobutyl)-2-(4-(3-(2-(furan-2-yl)-8-methyl-8H-pyrazolo[4,3-e][1,2,4]triazolo[1,5-c]pyrimidin-5-yl)ureido)phenyl) acetamide trifluoroacetate salt] was tested, and the hA1/hA3 (hA3AR) was >1666, the hA2A/hA3 (hA3AR) was 28.6 and the hA1/hA2A (hA2AAR) was >58.

For `Cn1cc2c(nc(NC(=O)Nc3ccc(CC(=O)NCCCCCNC(=O)OC(C)(C)C)cc3)n3nc(-c4ccco4)nc23)n1` [Compound 6, tert-Butyl (5-(2-(4-(3-(2-(furan-2-yl)-8-methyl-8H-pyrazolo [4,3-e][1,2,4]triazolo[1,5-c]pyrimidin-5-yl)ureido)phenyl)acetamido)pentyl)carbamate], the hA1/hA3 (hA3AR) was >2237, the hA2A/hA3 (hA3AR) was 84.1 and the hA1/hA2A (hA2AAR) was >26.5.

For `Cn1cc2c(nc(NC(=O)Nc3ccc(CC(=O)NCCCOCCOCCOCCCN)cc3)n3nc(-c4ccco4)nc23)n1.O=C(O)C(F)(F)F` [Compound 13, N-(3-(2-(2-(3-aminopropoxy)ethoxy)ethoxy)propyl)-2-(4-(3-(2-(furan-2-yl)-8-methyl-8H-pyrazolo[4,3-e][1,2,4]triazolo[1,5-c]pyrimidin-5-yl)ureido)phenyl)acetamide trifluoroacetate salt], the hA1/hA3 (hA3AR) was >970, the hA2A/hA3 (hA3AR) was 30.3 and the hA1/hA2A (hA2AAR) was >30.

In the case of `C#CCCCCCC(=O)Nc1nc2nn(C)cc2c2nc(-c3ccco3)nn12` [Compound 22, N-(2-(furan-2-yl)-8-methyl-8H-pyrazolo[4,3-e][1,2,4]triazolo[1,5-c]pyrimidin-5-yl)oct-7-ynamide], the hA1/hA3 (hA3AR) is reported as >781, the hA2A/hA3 (hA3AR) is reported as 37.6 and the hA1/hA2A (hA2AAR) is reported as >20.7.

`C#CCCCC(=O)Nc1nc2nn(C)cc2c2nc(-c3ccco3)nn12` [Compound 20, N-(2-(furan-2-yl)-8-methyl-8H-pyrazolo[4,3-e][1,2,4]triazolo[1,5-c]pyrimidin-5-yl)hex-5-ynamide] was tested, and the hA2A/hA3 (hA3AR) was 48.4.

For `Cn1cc2c(nc(NC(=O)Nc3ccc(CC(=O)NCCCNC(=O)OC(C)(C)C)cc3)n3nc(-c4ccco4)nc23)n1` [Compound 4, tert-Butyl (3-(2-(4-(3-(2-(furan-2-yl)-8-methyl-8H-pyrazolo [4,3-e][1,2,4]triazolo[1,5-c]pyrimidin-5-yl)ureido)phenyl)acetamido)propyl)carbamate], the hA1/hA3 (hA3AR) was >3636, the hA2A/hA3 (hA3AR) was 54.5 and the hA1/hA2A (hA2AAR) was >66.

In the case of `C#CCCC(=O)Nc1nc2nn(C)cc2c2nc(-c3ccco3)nn12` [Compound 19, N-(2-(furan-2-yl)-8-methyl-8H-pyrazolo[4,3-e][1,2,4]triazolo[1,5-c]pyrimidin-5-yl)pent-4-ynamide], the inhibition at 10 µM (hA1AR) is reported as 55%, the hA1/hA3 (hA3AR) is reported as >909 and the hA2A/hA3 (hA3AR) is reported as 16.5.

`Cn1cc2c(nc(NC(=O)Nc3ccc(CC(=O)NCCCCNC(=O)OC(C)(C)C)cc3)n3nc(-c4ccco4)nc23)n1` [Compound 5, tert-Butyl (4-(2-(4-(3-(2-(furan-2-yl)-8-methyl-8H-pyrazolo [4,3-e][1,2,4]triazolo[1,5-c]pyrimidin-5-yl)ureido)phenyl)acetamido)butyl)carbamate] was tested, and the hA1/hA3 (hA3AR) was >2890, the hA2A/hA3 (hA3AR) was 88 and the hA1/hA2A (hA2AAR) was >33.

From PMC7199890 (European journal of medicinal chemistry, 2019)
